# Measured values from PMC4837691 (Molecular pharmaceutics, 2015).
# Assays:
# [1] = system: scavenger receptors (liver uptake of 125I-pGL3 polyplexes); test: Inhibition of liver uptake of 125I-pGL3 polyplexes by excess PEG-peptide; assay type: in vivo; conditions: mice, PEG 5 kDa peptides dosed in excess (not shown)
# liver = system: liver; design: species or system mice; conditions: mouse, in vivo
# [2] = system: liver hepatocytes (luciferase expression); test: HD-stimulated / direct HD luciferase gene expression in liver; assay type: in vivo, mice; conditions: for fold increase of expression on substitution for the PEG-peptide five Lys shorter: 80 nmol PEG-peptide, 1 μg pGL3, HD-stimulation at 1 hour
# Method in brief: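 Triplicate mice received 1 μg pGL3 polyplex with 10, 40 or 80 nmol PEG-peptide in 100 μL HBM by tail vein. After 1 h circulation, 1.8 mL saline (per 20 g mouse) was given hydrodynamically over 5 s by tail vein. Liver bioluminescence was imaged 24 h later and analysed as log10 values. Controls: naked pGL3 with HD at 5 min, and direct HD of pGL3.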
# serum DNAse = conditions: cited from earlier work
substance,measurement,setting,value
PEG5kDa-Cys-Trp-Lys15,inhibition of polyplex uptake into the liver when dosed in excess,[1],failed to inhibit polyplex uptake into the liver
PEG30kDa-Cys-Trp-Lys25,maximal percent of polyplex dose taken up by liver,liver,~30%
same,percent of polyplex dose taken up by liver,liver,approximately 16%
same,fold increase of expression on substitution for the PEG-peptide five Lys shorter,[2],5 fold
same,fold increase of expression (over 10 nmol dose),"[2]; 1 μg pGL3 polyplex with 40 nmol PEG-peptide, HD-stimulation at 1 hour",100 fold
same,further fold improvement of expression (over 40 nmol dose),"[2]; 1 μg pGL3 polyplex with 80 nmol PEG-peptide, HD-stimulation at 1 hour",15 fold
PEG30kDa-Cys-Trp-Lys20,fold increase of expression on substitution for the PEG-peptide five Lys shorter,[2],5 fold
PEG5kDa-Cys-Trp-Lys18,resistance of polyplexes to metabolism by serum DNAse in vitro,serum DNAse,resisted metabolism by serum DNAse in vitro
